The text below walks through data of ChEMBL document CHEMBL4261600 (Eur J Med Chem, 2018).

The structures appear in SMILES notation.

Series [1] addresses Cyclin-dependent kinase 9 (Homo sapiens, UniProt P50750). Description: Inhibition of CDK9 in human HL60 cells assessed as decrease in RNA polymerase 2 phosphorylation at Ser 2 residues in CTD domain after 2 hrs by immunoblotting analysis. It is filed as cell-based. On the technique in general: In western blotting, separated proteins are transferred to a membrane and probed.
Series [2] in a line: Apparent volume of distribution in mouse at 3 mg/kg, iv by LC-MS/MS analysis. It is filed as ADME, organism-based. The conditions noted are these: in vivo, read-out: Vz. Summed up:
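Non-compartmental PK. Male SD rats 190-210 g, mice and beagle dogs acclimatized one week, fasted 12 h with water, split into iv and po groups (mice 48, rats 6, dogs 6). iv 3/3/2 mg/kg (mice/rats/dogs); po 10/20/10 mg/kg; vehicle DMSO in 5% glucose water. Blood at 2 or 5 to 720 min; plasma protein-precipitated with methanol, caffeine internal standard, LC-MS/MS.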

Series [3] deals with Tyrosine-protein kinase ABL1 (Homo sapiens), P00519 [T315I]. Description: Binding affinity to human non-phosphorylated ABL1 T315I mutant (S229 to K512 residues) expressed in mammalian expression system assessed as remaining unbound target protein level at 1000 nM by Kinomescan method relative to control. In outline:
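KINOMEscan competition-binding profiling across the panel of 468 kinases and mutants, with inhibitor tested at 1 μM. Binding is expressed as percent of control, with DMSO as the reference control.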

Series [4] deals with ALK tyrosine kinase receptor (Homo sapiens), Q9UM73 [L1196M]. Description: Binding affinity to wild-type human partial length ALK L1196M mutant (I1088 to E1409 residues) expressed in mammalian expression system assessed as remaining unbound target protein level at 1000 nM by Kinomescan method relative to control. In outline:
(§1)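 Profiled in a KINOMEscan binding panel with the inhibitor at a single concentration of 1 μM. Binding to each kinase was read out as percent of control, relative to a DMSO control. Strong binders were defined as those with a percent control value below 1.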

In series [5] the target is Epidermal growth factor receptor (Homo sapiens) (UniProt P00533). Description: Binding affinity to wild-type human partial length EGFR (R669 to V1011 residues) expressed in bacterial expression system assessed as remaining unbound target protein level at 1000 nM by Kinomescan method relative to control.
In series [6] the target is Interleukin-1 receptor-associated kinase 1 (Homo sapiens) (UniProt P51617). Description: Binding affinity to wild-type human partial length IRAK1 (R194 to S712 residues) expressed in mammalian expression system assessed as remaining unbound target protein level at 1000 nM by Kinomescan method relative to control. In outline: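 KINOMEscan binding panel of 468 kinases/mutants. Inhibitor was tested at a single concentration of 1 μM. Binding is reported as percent of control, defined relative to a DMSO control.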

The target in series [7] is Serine/threonine-protein kinase Nek10 (Homo sapiens) (UniProt Q6ZWH5). Description: Binding affinity to wild-type human partial length NEK10 (L488 to R809 residues) expressed in mammalian expression system assessed as remaining unbound target protein level at 1000 nM by Kinomescan method relative to control.
Series [8] concerns the target Cyclin-dependent kinase 18 (Homo sapiens) (UniProt Q07002). Description: Binding affinity to wild-type human full length PCTK3 (M3 to F474 residues) expressed in bacterial expression system assessed as remaining unbound target protein level at 1000 nM by Kinomescan method relative to control. In outline: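 KINOMEscan competition binding profile across a panel of 468 kinases and mutants, with the inhibitor tested at a single concentration of 1 μM. Binding is reported as percent of control, meaning signal relative to a DMSO control.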

Series [9] has as its target Phosphatidylinositol 4-phosphate 5-kinase type-1 gamma (Homo sapiens) (UniProt O60331). Description: Binding affinity to wild-type human partial length PIP5K1C (M1 to T668 residues) expressed in mammalian expression system assessed as remaining unbound target protein level at 1000 nM by Kinomescan method relative to control.
Series [10] has as its target cAMP-dependent protein kinase catalytic subunit PRKX (Homo sapiens) (UniProt P51817). Description: Binding affinity to wild-type human partial length PRKX (M1 to F358 residues) expressed in bacterial expression system assessed as remaining unbound target protein level at 1000 nM by Kinomescan method relative to control.
Series [11] addresses Ribosomal protein S6 kinase alpha-4 (Homo sapiens) (UniProt O75676). Description: Binding affinity to wild-type human partial length C-terminal RPS6KA4 kinase domain 2 (M375 to T705 residues) expressed in mammalian expression system assessed as remaining unbound target protein level at 1000 nM by Kinomescan method relative to control. In outline: as §1

Cyclin-dependent kinase 9, sequence (P50750 whole entry, the tested form may be a part): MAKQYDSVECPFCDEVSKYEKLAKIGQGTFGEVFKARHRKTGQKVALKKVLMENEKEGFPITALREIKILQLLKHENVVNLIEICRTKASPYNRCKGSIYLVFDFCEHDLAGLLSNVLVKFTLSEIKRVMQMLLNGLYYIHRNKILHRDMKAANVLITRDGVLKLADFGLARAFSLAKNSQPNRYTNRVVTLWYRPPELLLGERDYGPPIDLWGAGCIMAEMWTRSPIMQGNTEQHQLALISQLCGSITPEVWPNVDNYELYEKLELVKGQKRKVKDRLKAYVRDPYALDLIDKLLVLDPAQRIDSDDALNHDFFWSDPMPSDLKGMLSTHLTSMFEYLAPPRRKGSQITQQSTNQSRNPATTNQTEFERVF
Cyclin-dependent kinase 18 (Homo sapiens), sequence (Q07002 whole entry, the tested form may be a part): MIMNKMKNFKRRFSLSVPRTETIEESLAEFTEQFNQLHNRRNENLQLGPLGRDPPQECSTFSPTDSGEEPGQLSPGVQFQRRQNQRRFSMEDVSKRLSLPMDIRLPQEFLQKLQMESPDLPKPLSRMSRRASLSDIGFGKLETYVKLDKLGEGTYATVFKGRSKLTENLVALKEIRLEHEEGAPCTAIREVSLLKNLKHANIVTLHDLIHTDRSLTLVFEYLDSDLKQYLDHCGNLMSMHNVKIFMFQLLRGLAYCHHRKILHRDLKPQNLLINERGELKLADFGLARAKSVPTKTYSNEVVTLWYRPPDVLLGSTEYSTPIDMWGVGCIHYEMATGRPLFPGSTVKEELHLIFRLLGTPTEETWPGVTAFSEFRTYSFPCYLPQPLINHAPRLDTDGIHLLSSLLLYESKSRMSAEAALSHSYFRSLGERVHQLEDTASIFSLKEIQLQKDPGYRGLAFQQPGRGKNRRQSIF
cAMP-dependent protein kinase catalytic subunit PRKX (Homo sapiens), sequence (P51817 whole entry, the tested form may be a part): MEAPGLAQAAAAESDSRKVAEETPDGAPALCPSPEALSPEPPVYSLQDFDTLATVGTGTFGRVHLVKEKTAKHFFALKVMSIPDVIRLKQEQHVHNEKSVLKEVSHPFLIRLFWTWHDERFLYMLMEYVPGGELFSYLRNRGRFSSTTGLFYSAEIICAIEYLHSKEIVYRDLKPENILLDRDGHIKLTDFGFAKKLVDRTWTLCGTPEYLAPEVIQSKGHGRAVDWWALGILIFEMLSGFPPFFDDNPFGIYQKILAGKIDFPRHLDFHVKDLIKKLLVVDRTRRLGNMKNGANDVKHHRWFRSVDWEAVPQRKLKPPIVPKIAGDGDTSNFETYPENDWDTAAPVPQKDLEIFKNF
Phosphatidylinositol 4-phosphate 5-kinase type-1 gamma (Homo sapiens), sequence (O60331 whole entry, the tested form may be a part): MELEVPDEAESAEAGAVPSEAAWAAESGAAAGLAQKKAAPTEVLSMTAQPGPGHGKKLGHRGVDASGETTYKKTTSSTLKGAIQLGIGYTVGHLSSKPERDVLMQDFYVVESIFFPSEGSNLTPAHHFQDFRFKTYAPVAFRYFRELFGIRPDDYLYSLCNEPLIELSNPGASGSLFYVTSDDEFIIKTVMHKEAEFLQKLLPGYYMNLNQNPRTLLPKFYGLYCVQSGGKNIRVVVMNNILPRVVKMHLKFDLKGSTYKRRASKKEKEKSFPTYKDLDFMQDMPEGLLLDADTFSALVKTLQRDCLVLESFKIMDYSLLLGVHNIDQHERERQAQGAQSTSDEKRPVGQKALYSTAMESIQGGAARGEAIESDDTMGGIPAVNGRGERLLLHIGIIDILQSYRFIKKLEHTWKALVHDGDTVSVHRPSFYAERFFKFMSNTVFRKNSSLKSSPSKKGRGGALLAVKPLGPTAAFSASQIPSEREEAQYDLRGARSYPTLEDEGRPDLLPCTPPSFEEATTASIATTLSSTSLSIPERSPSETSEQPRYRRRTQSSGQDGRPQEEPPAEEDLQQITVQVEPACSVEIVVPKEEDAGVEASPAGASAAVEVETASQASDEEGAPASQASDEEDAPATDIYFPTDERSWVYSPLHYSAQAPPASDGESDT
Epidermal growth factor receptor (Homo sapiens), sequence (P00533 whole entry, the tested form may be a part): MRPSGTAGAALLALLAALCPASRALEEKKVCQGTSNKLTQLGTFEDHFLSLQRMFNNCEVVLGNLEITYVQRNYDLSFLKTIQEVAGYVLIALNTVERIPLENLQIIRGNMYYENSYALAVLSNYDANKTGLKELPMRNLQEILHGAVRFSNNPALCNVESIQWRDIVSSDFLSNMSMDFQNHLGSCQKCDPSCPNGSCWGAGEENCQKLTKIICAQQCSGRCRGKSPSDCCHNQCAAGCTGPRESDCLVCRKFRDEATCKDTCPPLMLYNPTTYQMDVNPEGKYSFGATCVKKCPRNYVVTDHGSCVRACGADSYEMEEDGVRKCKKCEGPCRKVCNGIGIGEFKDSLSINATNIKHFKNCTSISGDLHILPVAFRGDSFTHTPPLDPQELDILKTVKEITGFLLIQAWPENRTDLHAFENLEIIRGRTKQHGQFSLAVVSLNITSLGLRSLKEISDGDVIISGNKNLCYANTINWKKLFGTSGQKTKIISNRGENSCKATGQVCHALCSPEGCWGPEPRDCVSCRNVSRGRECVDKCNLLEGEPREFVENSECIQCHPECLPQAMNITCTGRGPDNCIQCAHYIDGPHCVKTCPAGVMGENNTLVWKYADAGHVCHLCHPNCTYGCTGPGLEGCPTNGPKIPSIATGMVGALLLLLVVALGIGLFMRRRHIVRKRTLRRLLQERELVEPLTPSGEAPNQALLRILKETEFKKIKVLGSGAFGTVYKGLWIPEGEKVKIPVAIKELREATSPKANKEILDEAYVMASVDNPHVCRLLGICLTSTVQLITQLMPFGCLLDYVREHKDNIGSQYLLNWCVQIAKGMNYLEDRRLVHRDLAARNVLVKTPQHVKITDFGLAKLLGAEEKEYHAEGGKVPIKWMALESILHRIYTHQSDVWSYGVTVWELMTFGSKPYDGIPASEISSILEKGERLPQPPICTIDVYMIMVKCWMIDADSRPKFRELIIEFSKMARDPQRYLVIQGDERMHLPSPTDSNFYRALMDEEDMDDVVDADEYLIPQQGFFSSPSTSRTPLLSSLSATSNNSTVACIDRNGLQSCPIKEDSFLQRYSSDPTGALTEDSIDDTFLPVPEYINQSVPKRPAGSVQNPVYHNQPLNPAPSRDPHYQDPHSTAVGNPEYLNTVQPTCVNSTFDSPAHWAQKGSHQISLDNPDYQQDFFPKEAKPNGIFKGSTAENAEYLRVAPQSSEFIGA
ALK tyrosine kinase receptor (Homo sapiens), Q9UM73 [L1196M], sequence (Q9UM73 whole entry L1196M, looked up, the tested form may be a part): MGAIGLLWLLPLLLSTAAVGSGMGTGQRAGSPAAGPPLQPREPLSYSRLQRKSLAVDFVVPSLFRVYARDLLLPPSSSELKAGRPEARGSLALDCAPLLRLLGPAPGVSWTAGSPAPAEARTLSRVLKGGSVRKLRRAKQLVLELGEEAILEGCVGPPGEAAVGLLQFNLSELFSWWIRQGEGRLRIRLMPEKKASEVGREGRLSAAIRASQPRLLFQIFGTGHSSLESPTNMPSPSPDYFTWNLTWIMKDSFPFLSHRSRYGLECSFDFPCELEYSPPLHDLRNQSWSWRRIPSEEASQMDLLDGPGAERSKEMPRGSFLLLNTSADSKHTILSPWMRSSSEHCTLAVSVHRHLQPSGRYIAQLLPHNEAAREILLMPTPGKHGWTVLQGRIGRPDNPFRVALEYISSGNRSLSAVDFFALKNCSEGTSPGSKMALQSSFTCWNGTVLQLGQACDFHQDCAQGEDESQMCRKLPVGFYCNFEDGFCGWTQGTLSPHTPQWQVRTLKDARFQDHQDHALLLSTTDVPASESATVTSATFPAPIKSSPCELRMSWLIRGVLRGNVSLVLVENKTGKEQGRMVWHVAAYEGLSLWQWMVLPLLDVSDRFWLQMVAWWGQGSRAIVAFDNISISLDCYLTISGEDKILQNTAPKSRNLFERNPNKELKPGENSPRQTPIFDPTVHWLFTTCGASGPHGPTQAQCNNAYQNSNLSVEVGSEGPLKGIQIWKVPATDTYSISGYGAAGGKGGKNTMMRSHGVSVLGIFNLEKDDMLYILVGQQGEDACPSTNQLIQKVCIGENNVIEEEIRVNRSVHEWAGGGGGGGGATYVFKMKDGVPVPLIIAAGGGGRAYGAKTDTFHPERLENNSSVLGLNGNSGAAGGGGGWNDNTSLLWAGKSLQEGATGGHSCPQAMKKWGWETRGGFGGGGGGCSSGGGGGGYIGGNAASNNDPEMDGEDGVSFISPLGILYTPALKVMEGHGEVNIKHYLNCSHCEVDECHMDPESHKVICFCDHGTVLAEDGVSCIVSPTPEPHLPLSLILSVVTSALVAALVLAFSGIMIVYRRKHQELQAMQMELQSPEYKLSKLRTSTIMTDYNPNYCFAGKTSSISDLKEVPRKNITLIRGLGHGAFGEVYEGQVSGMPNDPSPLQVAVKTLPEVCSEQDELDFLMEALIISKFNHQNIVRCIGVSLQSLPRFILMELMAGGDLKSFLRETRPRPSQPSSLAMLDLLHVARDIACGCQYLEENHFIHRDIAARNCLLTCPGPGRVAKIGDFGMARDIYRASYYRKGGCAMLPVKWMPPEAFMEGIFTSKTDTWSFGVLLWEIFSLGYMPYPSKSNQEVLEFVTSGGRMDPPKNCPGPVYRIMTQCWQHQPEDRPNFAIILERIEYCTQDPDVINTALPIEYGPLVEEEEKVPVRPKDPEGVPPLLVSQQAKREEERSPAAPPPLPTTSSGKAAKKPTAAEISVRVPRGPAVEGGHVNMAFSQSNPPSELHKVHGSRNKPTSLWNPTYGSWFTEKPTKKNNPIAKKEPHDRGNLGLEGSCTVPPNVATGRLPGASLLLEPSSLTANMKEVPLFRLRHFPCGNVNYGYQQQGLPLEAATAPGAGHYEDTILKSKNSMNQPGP

The term EC50 denotes the midpoint of the concentration-response curve. As for `COCCN[C@H]1CC[C@H](Nc2cc(-c3csc(NCC4(C#N)CCOCC4)n3)c(Cl)cn2)CC1`, the concentration for a half-maximal effect (EC50) in series [1] was under 100 nM. Also, the inhibition result in series [1] was “Dose-dependent effect”. Further, in series [2], the Vd was 18.2 L/kg. Also, the Activity in [3] stood at 100%; in series [4] it was 78%; in [5], 94%; in series [6] it was 57%; in series [7] it was 87%; in [8] it was 49%. The Activity turned out to be 100% in series [9], 91% in series [10] and 65% in [11].
